Measurements as given in ChEMBL document CHEMBL3351891, “Synthesis and structure-activity relationships of lapacho analogues. 2. Modification of the basic naphtho[2,3-b]furan-4,9-dione, redox activation, and suppression of human keratinocyte hyperproliferation by 8-hydroxynaphtho[2,3-b]thiophene-4,9-diones” (J Med Chem, 2014).
pIC50: −log10 of the molar value.

Assays:
[1] = tested on: HaCaT; assay: Antihyperproliferative activity against human HaCaT cells assessed as inhibition of cell growth after 48 hrs by phase contrast microscopy; format: functional, cell-based
Outline: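 Immortalized human HaCaT keratinocytes incubated with compound for 48 h; growth determined by counting dispersed cells under phase contrast microscopy. Inhibition = (1 − test/control) × 100, test N = 3 vs control N = 6−8, Student's t test; IC50 by nonlinear regression.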

[2] = Induction of superoxide generation measured per 2 mU of enzyme in presence of cytochrome P450 oxidoreductase; format: physicochemical
Outline: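 Human recombinant NADPH–cytochrome P450 oxidoreductase with compound ([…]); spectrophotometric SOD-inhibitable reduction of succinoylated cytochrome c, with catalase and DTPA present. Rate given as μmol/L/min per 2 mU enzyme; mean ± SD, N ≥ 3.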

[3] = Induction of superoxide generation measured per U of enzyme in presence of NQO-1; format: physicochemical
Outline: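 Human recombinant NQO-1 with NADPH and compound ([…]); superoxide followed spectrophotometrically as SOD-inhibitable cytochrome c reduction, with catalase and DTPA added. Rate as μmol/L/min per U enzyme; mean ± SD, N ≥ 3.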

[4] = tested on: HaCaT; assay: Induction of superoxide generation in human HaCaT cells assessed as mean fluorescence intensity at 50 umol/L for 30 mins acute treatment (reference value: 7.1 +/- 5.2 no unit); format: functional
[5] = tested on: HaCaT; assay: Induction of superoxide generation in human HaCaT cells assessed as mean fluorescence intensity at 5 umol/L for 18 hrs chronic treatment (reference value: 367.5 +/- 80.1 no unit); format: functional
[6] = tested on: HaCaT; assay: Induction of superoxide generation in human HaCaT cells assessed as mean fluorescence intensity at 5 umol/L for 18 hrs chronic treatment in presence of dicoumarol NQO-1 inhibitor (reference value: 407.6 +/- 68.7 no unit); format: functional
[7] = tested on: HaCaT; assay: Induction of superoxide generation in human HaCaT cells assessed as apoptotic cells at 5 umol/L for 18 hrs chronic treatment (reference value: 3 +/- 1%); format: functional
[8] = tested on: HaCaT; assay: Induction of superoxide generation in human HaCaT cells assessed as apoptotic cells at 5 umol/L for 18 hrs chronic treatment in presence of dicoumarol NQO-1 inhibitor (reference value: 4.3 +/- 2.6%); format: functional
[9] = tested on: HaCaT; assay: Antihyperproliferative activity against human HaCaT cells assessed as LDH release at 2 umol/L after 4 hrs; format: functional
Outline: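 HaCaT keratinocytes exposed to test compound (2 μM) for 4 h at 37 °C; extracellular LDH in supernatant measured by UV method with pyruvate and NADH, reported as mU/mL. Vehicle control 0.2% DMSO in medium; Brij 35 with ultrasound as positive control; N = 3.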

SMILES	pIC50 [1]	other results
O=C1c2ccccc2C(=O)c2[nH]cnc21	< 4.52	
CCOC(=O)c1cc2c(s1)C(=O)c1c(OC)cccc1C2=O	5.54	
O=C1c2ccsc2C(=O)c2c(O)cccc21	5.56	Activity [2]: 1.8 µmol/L/min; Activity [3]: 0.3 µmol/L/min; Flu intensity [4]: 23.8; Flu intensity [5]: 610.6; Flu intensity [6]: 717.7; Activity [7]: 4.9%; Activity [8]: 6.1%
O=C1c2ccsc2C(=O)c2c(Cl)cccc21	5.42	
Nc1cccc2c1C(=O)c1sccc1C2=O	< 4.52	
CC(=O)Nc1cccc2c1C(=O)c1sccc1C2=O	5.56	
O=C1c2sccc2Cc2cccc(O)c21	5.60	
O=C1c2ccccc2C(=O)c2[se]ccc21	5.21	
O=C1c2ccccc2C(=O)c2[nH]ccc21	< 4.52	
Cn1cnc2c1C(=O)c1ccccc1C2=O	< 4.52	
O=C1c2ccccc2C(=O)c2ocnc21	6.05	
O=C1c2ccccc2C(=O)c2scnc21	5.92	
CC(=O)c1cc2c(s1)C(=O)c1c(O)cccc1C2=O	6.40	Activity [2]: 1.1 µmol/L/min; Activity [3]: 0.6 µmol/L/min; Flu intensity [4]: 23.7; Flu intensity [5]: 921.4; Flu intensity [6]: 813; Activity [7]: 23%; Activity [8]: 7.3%
COc1cccc2c1C(=O)c1sc(C(C)=O)cc1C2=O	5.46	
CC(=O)c1cc2c(s1)C(=O)c1c(Cl)cccc1C2=O	5.89	
CC(=O)c1nc2c([nH]1)C(=O)c1ccccc1C2=O	< 4.52	
CC(=O)c1nc2c(n1C)C(=O)c1ccccc1C2=O	< 4.52	
Cc1ccc2c(c1O)C(=O)c1sccc1C2=O	5.28	
CCc1ccc2c(c1O)C(=O)c1sccc1C2=O	4.94	
O=C(O)Cc1ccc2c(c1O)C(=O)c1sccc1C2=O	4.67	
COC(=O)Cc1ccc2c(c1O)C(=O)c1sccc1C2=O	5.55	
CCOC(=O)Cc1ccc2c(c1O)C(=O)c1sccc1C2=O	5.68	
CCCOC(=O)Cc1ccc2c(c1O)C(=O)c1sccc1C2=O	5.35	
O=C(Cc1ccc2c(c1O)C(=O)c1sccc1C2=O)OCc1ccccc1	< 4.52	
O=C1c2ccsc2C(=O)c2c1ccc(Cc1ccco1)c2O	5.07	Activity [9]: 127 mU/ml

SMILES	pIC50 [1]	other results
O=C1c2ccsc2C(=O)c2c1ccc(Cc1ccccc1)c2O	5.00	Activity [9]: 107 mU/ml
Cc1ccc(Cc2ccc3c(c2O)C(=O)c2sccc2C3=O)cc1	4.86	
O=C1c2ccsc2C(=O)c2c1ccc(Cc1ccc(C(F)(F)F)cc1)c2O	4.78	
N#Cc1ccc(Cc2ccc3c(c2O)C(=O)c2sccc2C3=O)cc1	4.85	
O=C(O)c1ccccc1Cc1ccc2c(c1O)C(=O)c1sccc1C2=O	4.59	
O=C(O)c1ccc(Cc2ccc3c(c2O)C(=O)c2sccc2C3=O)cc1	< 4.52	
COC(=O)c1ccccc1Cc1ccc2c(c1O)C(=O)c1sccc1C2=O	4.72	
COC(=O)c1ccc(Cc2ccc3c(c2O)C(=O)c2sccc2C3=O)cc1	< 4.52	
COc1ccc(Cc2ccc3c(c2O)C(=O)c2sccc2C3=O)cc1	4.63	
COc1ccc(Cc2ccc3c(c2O)C(=O)c2sccc2C3=O)cc1OC	< 4.52	
O=C1c2ccsc2C(=O)c2c1ccc(CO)c2O	5.92	Activity [9]: 214 mU/ml
CC(=O)c1cc2c(s1)C(=O)c1c(ccc(CO)c1O)C2=O	6.15	Activity [9]: 284 mU/ml
O=Cc1cc2c(s1)C(=O)c1c(O)cccc1C2=O	6.00	
CCC(=O)c1cc2c(s1)C(=O)c1c(O)cccc1C2=O	6.42	Activity [9]: 244 mU/ml
CC(C)C(=O)c1cc2c(s1)C(=O)c1c(O)cccc1C2=O	6.35	
O=C(Cc1ccccc1)c1cc2c(s1)C(=O)c1c(O)cccc1C2=O	5.35	
O=C(CCc1ccccc1)c1cc2c(s1)C(=O)c1c(O)cccc1C2=O	< 4.52	
O=C(COc1ccccc1)c1cc2c(s1)C(=O)c1c(O)cccc1C2=O	4.95	
O=C(c1ccccc1)c1cc2c(s1)C(=O)c1c(O)cccc1C2=O	6.10	Activity [9]: 419 mU/ml
O=C(c1ccc(Cl)cc1)c1cc2c(s1)C(=O)c1c(O)cccc1C2=O	5.25	
COc1ccc(C(=O)c2cc3c(s2)C(=O)c2c(O)cccc2C3=O)cc1	5.33	
COc1ccc(C(=O)c2cc3c(s2)C(=O)c2c(O)cccc2C3=O)c(O)c1	5.15	
O=C(c1cccs1)c1cc2c(s1)C(=O)c1c(O)cccc1C2=O	6.54	Activity [9]: 158 mU/ml
O=C(c1cccnc1)c1cc2c(s1)C(=O)c1c(O)cccc1C2=O	6.52	Activity [9]: 154 mU/ml
O=C(O)c1cc2c(s1)C(=O)c1c(O)cccc1C2=O	< 4.52	

SMILES	pIC50 [1]	other results
CCOC(=O)c1cc2c(s1)C(=O)c1c(O)cccc1C2=O	6.12	Activity [9]: 233 mU/ml
CC(C)OC(=O)c1cc2c(s1)C(=O)c1c(O)cccc1C2=O	6.04	
COc1ccc(COC(=O)c2cc3c(s2)C(=O)c2c(O)cccc2C3=O)cc1	4.92	
O=C(OCCc1ccccc1)c1cc2c(s1)C(=O)c1c(O)cccc1C2=O	< 4.52	
CCN(CC)C(=O)c1cc2c(s1)C(=O)c1c(O)cccc1C2=O	6.44	Activity [9]: 330 mU/ml
CCc1noc(-c2cc3c(s2)C(=O)c2c(O)cccc2C3=O)n1	6.72	Activity [9]: 150 mU/ml; Activity [2]: 1 µmol/L/min; Activity [3]: 0.7 µmol/L/min; Flu intensity [4]: 20.9; Flu intensity [5]: 802.2; Flu intensity [6]: 747; Activity [7]: 77.6%; Activity [8]: 20.3%
O=C1c2cc(-c3nc(CCc4ccccc4)no3)sc2C(=O)c2c(O)cccc21	6.32	
COc1c2ccsc2c(OC)c2c(OC)cccc12	< 4.52	
CCC(=O)c1cc2c(OC)c3cccc(OC)c3c(OC)c2s1	< 4.52	
COc1c2cc(C(=O)c3cccnc3)sc2c(OC)c2c(OC)cccc12	< 4.52	
CCC(=O)c1cc2c(s1)C(=O)c1c(OC)cccc1C2=O	5.46	
COc1cccc2c1C(=O)c1sc(C(=O)c3cccnc3)cc1C2=O	5.24	
CCOC(=O)c1cc2c(OC)c3cccc(OC)c3c(OC)c2s1	< 4.52	
CCc1noc(-c2cc3c(OC)c4cccc(OC)c4c(OC)c3s2)n1	< 4.52	
CCc1noc(-c2cc3c(s2)C(=O)c2c(OC)cccc2C3=O)n1	5.45	
O=C1c2ccsc2C(=O)c2c(O)ccc(O)c21	5.57	
CC(=O)c1cc2c(s1)C(=O)c1c(O)ccc(O)c1C2=O	6.30	
CCCCc1ccc2c(c1O)C(=O)c1sccc1C2=O	< 4.52	
COc1cccc2c1C(=O)c1sccc1C2=O	4.87	
CC(=O)c1cc2c(s1)C(=O)c1ccccc1C2=O	6.36	
O=C1c2c(O)cccc2Cc2cccc(O)c21 [ANTHRALIN]		Activity [9]: 239 mU/ml
CC1(C)CCC2=C(O1)c1ccccc1C(=O)C2=O [LAPACHONE]		Activity [9]: 268 mU/ml
CC1=CC(=O)c2ccccc2C1=O [MENADIONE]		Activity [2]: 2.1 µmol/L/min; Activity [3]: 1 µmol/L/min; Flu intensity [4]: 44; Flu intensity [5]: 431.9; Flu intensity [6]: 457.2; Activity [7]: 4.8%; Activity [8]: 3.1%
O=C1c2ccccc2C(=O)c2sccc21 [THIOPHENONAPHTHOQUINONE]	5.32	
